Source: PubChem BioAssay
Most compounds without a hit are left out; they make up all but 1% or so of the library.
Tn6 DDE FP: inhibitors of Tn6 peptide binding to fibrin DD(E), primary screen, biochemical, fluorescence polarization, human fibrin, Tn6 probe; Fibrinogen beta chain (Homo sapiens), P02675; Fibrin DD(E) TRITC-Tn6 fluorescence polarization displacement; inhibition, % at 8.3 µM; 370,000 compounds, 0.21% hits; AID 720509, 2013;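 active = inhibition above a per-campaign cutoff: mean of compounds within control limits plus 3 SD, cut at about 15% in these data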;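 note: 0% = median of all compound wells on the plate and 100% = blocking peptide control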
Tn7 DDE FP: inhibitors of Tn7 peptide binding to fibrin DD(E), primary screen, biochemical, fluorescence polarization, human fibrin, Tn7 probe. AID 720508, 2013. Fibrinogen beta chain (Homo sapiens), P02675. 370,000 compounds, 0.13% hits. FP displacement of FITC-Tn7 peptide from fibrin DD(E); 0% = median of compound wells per plate. inhibition, % at 8.3 µM;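 active = inhibition above the mean of compounds falling within the control limits plus 3 SD of them, cut at about 14% in these data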;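 note: 0% = plate median of compound wells and 100% = 10 µM Aha-Tn7 peptide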
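Test system – human fibrin DD(E) · Times – 10 min preincubation, 3 h with tracer, room temperature · Detection – fluorescence polarization of the labelled Tn7 tracer · Measure – percent inhibition normalized to high-control wells · Benchmarks – high control wells with 10 µM unlabelled Aha-Tn7 peptide (full inhibition) · Repeats – singlicate testing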
PKA-R1A act: activators of PKA-R1A holoenzyme, primary screen, biochemical, fluorescence polarization, Cy5-IP20, bovine R1A, mouse PKAc | activation, % at 11.4 µM | cAMP-dependent protein kinase type I-alpha regulatory subunit (Bos taurus) + … | PKA-R1A dissociation; scaled: DMSO 0%, 113 µM cGMP 100% | 340,000 compounds, 0.083% hits | AID 504707, 2011;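 active = percent activation above the mean of all tested compounds plus 3 SD, cut at about 19% in these data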;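 note: higher means more PKAc released from R1A so a rise in polarization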
Neddyl block: inhibitors of cullin neddylation, primary screen, biochemical, TR-FRET, uHTS, NAE and Ubc12. NEDD8-conjugating enzyme Ubc12 (Homo sapiens) + NEDD8-activating enzyme E1 regulatory …. inhibition, % at 25 µM. AID 651699, 2012. 360,000 compounds, 0.58% hits; in the data active = inhibition above about 36%
PKA-R2B act: activators of PKA-R2B holoenzyme, primary screen, biochemical, fluorescence polarization, Cy5-IP20, human; cAMP-dependent protein kinase catalytic subunit beta (Homo sapiens) + cAMP-dependent …; PKA-R2B holoenzyme dissociation; R2B truncated from residue 108, S112A mutant; 0% DMSO only, 100% 113 µM cGMP; activation, % at 11.4 µM; 340,000 compounds, 0.079% hits;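 active = activation above a cutoff set at the mean over all compounds plus 3 SD, cut at about 18% in these data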;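 note: higher means more holoenzyme dissociation and a rise in polarization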
Target sequence (P31323 whole entry, looked up, other chains not shown, the tested form may be a part): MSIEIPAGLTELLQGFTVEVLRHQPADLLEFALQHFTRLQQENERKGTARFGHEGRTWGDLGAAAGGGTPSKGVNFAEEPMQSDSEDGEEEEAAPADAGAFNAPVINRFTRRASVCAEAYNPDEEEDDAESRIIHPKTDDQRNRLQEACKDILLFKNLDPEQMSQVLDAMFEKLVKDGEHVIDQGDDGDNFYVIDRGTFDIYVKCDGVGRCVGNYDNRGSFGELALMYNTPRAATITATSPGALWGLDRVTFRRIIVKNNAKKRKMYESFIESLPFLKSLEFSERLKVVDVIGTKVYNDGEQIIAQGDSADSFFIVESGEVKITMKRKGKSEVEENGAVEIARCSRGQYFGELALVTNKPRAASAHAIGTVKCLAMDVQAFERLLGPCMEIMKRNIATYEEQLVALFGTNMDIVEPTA
R2B FP artifact: fluorescence polarization artefacts, biochemical, artefact control for PKA-R2B activator project. shares compounds with PKA-R2B act. FP artifact counterscreen. activation, % at 11.4 µM. 270 compounds, 6% hits; in the data active = activation above about 20%;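 note: Cy5 labelled IP20 peptide probe with compound but no PKA protein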
PKA-R2B act conf: activators of PKA-R2B holoenzyme, confirmation, biochemical, fluorescence polarization, human. PKA-R2B complex, activation. 270 compounds, 9% hits. shares compounds with PKA-R2B act. activation, % at 11.4 µM; in the data active = activation above about 19%
Target sequence (P31323 whole entry, looked up): as the sequence (P31323 whole entry, looked up, other chains not shown, the tested form may be a part) above
R1A FP artifact: FP signal interference without PKA proteins, confirmation, artefact control for PKA-R1A activator project, biochemical, fluorescence polarization, triplicate; activation, % at 11.4 µM; 280 compounds, 7% hits; shares compounds with PKA-R1A act; AID 504799, 2011; Cy5-IP20 peptide alone, fluorescence polarization artifact counterscreen;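 active = mean activation over triplicate runs exceeds the adjusted cutoff derived for the parent primary screen, cut at about 19% in these data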;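 note: no PKA protein present so any polarization rise reflects compound interference; 0% = tracer peptide mix alone and 100% = mix with added PKA catalytic subunit; higher means stronger polarization artifact and likely false positive in parent screen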
PKA-R1A confirm: activators of PKA-R1A holoenzyme, confirmation, biochemical, fluorescence polarization, Cy5-IP20, triplicate | activation, % at 11.4 µM | shares compounds with PKA-R1A act | 280 compounds, 9% hits | PKA-R1A holoenzyme dissociation;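 active = mean activation over replicate wells exceeds the adjusted hit threshold taken from the earlier primary screen, cut at about 20% in these data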;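 note: 0% = holoenzyme mix with DMSO only and 100% = cGMP-activated control wells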
Active calls of the source: *; . = not tested or not shown.

SMILES | Tn6 DDE FP | Tn7 DDE FP | PKA-R1A act | Neddyl block | PKA-R2B act | R1A FP artifact | PKA-R1A confirm | others
NC(N)=NC(=O)c1nc(Cl)c(N2CCCCCC2)nc1N | -9 | 7 | -8 | 6 | -2 | . | .
O=C(COc1ccccc1)Nc1cccc(-c2nn[nH]n2)c1 | -3 | 2 | 8 | 2 | 16 | . | .
COc1ccc(C=NNC(=O)c2ccccc2NS(=O)(=O)c2cccs2)cc1O | -3 | 1 | 1 | 26 | -4 | . | .
O=C(NC1CCCCCC1)c1c(O)nc2sccn2c1=O | -10 | -6 | 3 | 4 | -6 | . | .
COC(=O)c1ccc2nc(-c3cccc(Cl)c3)c(Cc3ccccc3C(F)(F)F)n2c1 | -3 | 1 | . | . | . | . | .
Nc1sc2c(c1C(=O)NCCc1ccccc1)CCC2 | -4 | 3 | 4 | 5 | 4 | . | .
Cc1ccc(C(=O)c2ccccc2C(=O)OCC(=O)N2CCCC2)cc1 | 2 | -1 | 20* | -11 | 3 | 2 | 8
CN(C)c1ccc(C(=O)OCC(=O)Nc2ccc(S(N)(=O)=O)cc2)cc1 | 5 | -3 | 46* | 28 | 48* | 58* | 63* | R2B FP artifact=58*;PKA-R2B act conf=59*
Cc1c(CC(=O)O)c(=O)oc2c(C)c(OCc3nn[nH]n3)ccc12 | 6 | 0 | -3 | . | -4 | . | .
COc1ccccc1/C=C/C(=O)OCC(=O)NCCC1=CCCCC1 | 7 | 4 | -4 | 3 | -4 | . | .
CCOP1(=O)OCC2OC(n3cnc4c(N)ncnc43)C(O)C2O1 (stereo unspecified) | -3 | 0 | 102* | 14 | 91* | 3 | 76* | R2B FP artifact=3;PKA-R2B act conf=65*
CCCCOc1ccc(C(=O)Nn2c(-c3cccs3)nc3ccccc3c2=O)cc1 | 4 | -4 | 19* | -67 | 6 | 2 | 4
O=C(NN1C(=O)c2ccccc2NC1c1ccco1)c1ccccc1 (stereo unspecified) | -1 | -4 | -4 | 30 | -9 | . | .
c1ccc(Cn2ccc3ccc(-c4ccc5ccn(Cc6cccc(-c7ccsc7)c6)c5c4)cc32)cc1 | -1 | 11 | . | . | . | . | .
COc1ccc(C(=O)N(C)[C@H]2C[C@H]3c4[nH]c5c(-c6ccccc6)cccc5c4CCN3C(=O)[C@H]2[C@H](C)O)cc1 | 4 | 7 | . | . | . | . | .
COC(=O)[C@]12C[C@H](CC(=O)NCc3cccc(C(F)(F)F)c3)C(=O)N(CCC3=CCCCC3)C1=C[C@H](COCc1ccccc1)O[C@@H]2C | -2 | -2 | . | . | . | . | .
O=[N+]([O-])c1ccc(N=Nc2ccc(O)cc2O)cc1 | 9 | -8 | 6 | -31 | -2 | . | .
Nc1ncnc2c1nc(Br)n2[C@@H]1O[C@@H]2COP(=O)(O)O[C@H]2[C@H]1O | 8 | 5 | 117* | 9 | 107* | -2 | 106* | R2B FP artifact=-2;PKA-R2B act conf=98*
COCCn1c(N)c(N(Cc2ccccc2)C(=O)COc2ccc(F)cc2Cl)c(=O)[nH]c1=O | -8 | -2 | 20* | 6 | 0 | 4 | 5
O=S(=O)(c1ccc(Br)s1)N1CCN(CCc2ccccc2)CC1 | 1 | 3 | 19* | 13 | -9 | 0 | 3
COCc1[nH]nc2c1C(c1ccc(F)cc1)NC2=O (stereo unspecified) | 4 | -8 | . | . | . | . | .
Cc1cc(Br)c(NC(=O)CN2C(=O)NC3(CCOc4ccccc43)C2=O)c(Br)c1 (stereo unspecified) | -1 | 0 | 20* | 6 | 3 | 0 | 4
CC1=C/C(=C(/c2cc(C)c(O)c(Br)c2)c2ccccc2S(=O)(=O)O)C=C(Br)C1=O | 11 | -3 | 35* | 0 | 28* | 51* | 49* | R2B FP artifact=51*;PKA-R2B act conf=46*
Cc1ccc(-c2ccc(=O)n(CCC(=O)NCc3ccccn3)n2)cc1 | 10 | 8 | 19* | 9 | 8 | 0 | 0
Nc1nnnn1/N=C/c1ccccn1 | 2 | -2 | 21* | -4 | -3 | 0 | 5
SMILES | Tn6 DDE FP | Tn7 DDE FP | PKA-R1A act | Neddyl block | PKA-R2B act | R1A FP artifact | PKA-R1A confirm | others
Cc1oc2ccc(OCc3c(F)cccc3Cl)cc2c1C(=O)O | 2 | 0 | 51* | 6 | 27* | 45* | 51* | R2B FP artifact=45*;PKA-R2B act conf=52*
Cc1cc(NS(=O)(=O)c2ccc(NC(=O)Cc3ccccc3)cc2)no1 | -4 | 5 | . | . | . | . | .
Cc1nc(CCNS(=O)(=O)c2cccs2)cs1 | 1 | 3 | 20* | 3 | -5 | 6 | 0
S=c1[nH]nc(-c2n[nH]c3c2CCC3)n1N=Cc1c[nH]c2ccccc12 | 5 | -6 | . | . | . | . | .
COc1ccc(NC(=O)Cn2c(CCC(=O)O)ccc2-c2ccccc2)cc1 | 6 | -6 | 5 | 13 | -6 | . | .
Nc1nc2c(nc(Br)n2[C@@H]2O[C@@H]3COP(=O)(O)O[C@H]3[C@H]2O)c(=O)[nH]1 | -3 | -1 | 53* | -6 | 77* | 0 | 50* | R2B FP artifact=0;PKA-R2B act conf=78*
COc1cccc(N(C(=O)c2snc(C(N)=O)c2N)C(C(=O)NCC2CCCO2)c2cccs2)c1 (stereo unspecified) | -5 | 1 | -5 | 35 | 6 | . | .
O=S1(=O)c2ccc(N3CCN(Cc4ccccc4F)CC3)cc2Oc2ccccc2CN1Cc1cn(Cc2cccc(C(F)(F)F)c2)nn1 | -6 | 4 | . | . | . | . | .
CC1(C)CC(=O)N(CC(=O)N2CCN(c3ccc(F)cc3)CC2)c2ccccc2S1(=O)=O | 2 | -1 | . | . | . | . | .
Cc1cccc(S(=O)(=O)Nc2nc3ccccc3nc2NCC2CCCO2)c1 (stereo unspecified) | 1 | 12 | 2 | 28 | -5 | . | .
Cc1cc(=O)n2[nH]c(NCc3c(F)cccc3Cl)nc2n1 | -3 | -5 | 60* | 12 | 72* | 103* | 100* | R2B FP artifact=103*;PKA-R2B act conf=93*
CC(C)(C)S(=O)(=O)c1cnc(-c2ccccn2)nc1N | 7 | -7 | 20* | 3 | -3 | 5 | 1
